# Sampled rows, rich in hits. Any-hit rate of the full collection: about 3.7%.
# hERG protect: hERG rescue from dofetilide block, primary screen, cell-based, CHO-hERG, FluxOR thallium flux, dofetilide IC70; dofetilide IC70 present; activation (rescue from dofetilide block), less the hit threshold, % at 10 µM; 310,000 compounds, 0.51% hits; AID 1511, 2009;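 active = activation above the mean of controls blocked by dofetilide plus 5 SD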;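 also: thallium influx through hERG after potassium depolarization seen as dye fluorescence rise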
# KCNK3 inh: human KCNK3 channel inhibitors, primary screen, CHO cells, FluxOR thallium flux, B-score | FluxOR fluorescence; hits give low values | B-score at 10 µM | 340,000 compounds, 0.84% hits;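 active = B-score under library mean minus 4 SD, starting fluorescence ratio at most library mean plus 5 SD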;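 also: more negative B-score means stronger inhibition of thallium flux through KCNK3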
# KCNQ1 block: inhibitors of human KCNQ1 channel, primary screen, cell-based, thallium flux, high-throughput; CHO-K1 KCNQ1, FluxOR thallium flux fluorescence; hits give high values; Potassium voltage-gated channel subfamily KQT member 1 (Homo sapiens), P51787; B-score at 10 µM; 310,000 compounds, 1.3% hits;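 active = compounds whose thallium flux B-score, printed positive for inhibition, exceeds three library SD while starting fluorescence stays within three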;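 also: channel opened by potassium depolarization with thallium stimulus after 20 min compound exposure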
# Target sequence (P51787 whole entry, looked up): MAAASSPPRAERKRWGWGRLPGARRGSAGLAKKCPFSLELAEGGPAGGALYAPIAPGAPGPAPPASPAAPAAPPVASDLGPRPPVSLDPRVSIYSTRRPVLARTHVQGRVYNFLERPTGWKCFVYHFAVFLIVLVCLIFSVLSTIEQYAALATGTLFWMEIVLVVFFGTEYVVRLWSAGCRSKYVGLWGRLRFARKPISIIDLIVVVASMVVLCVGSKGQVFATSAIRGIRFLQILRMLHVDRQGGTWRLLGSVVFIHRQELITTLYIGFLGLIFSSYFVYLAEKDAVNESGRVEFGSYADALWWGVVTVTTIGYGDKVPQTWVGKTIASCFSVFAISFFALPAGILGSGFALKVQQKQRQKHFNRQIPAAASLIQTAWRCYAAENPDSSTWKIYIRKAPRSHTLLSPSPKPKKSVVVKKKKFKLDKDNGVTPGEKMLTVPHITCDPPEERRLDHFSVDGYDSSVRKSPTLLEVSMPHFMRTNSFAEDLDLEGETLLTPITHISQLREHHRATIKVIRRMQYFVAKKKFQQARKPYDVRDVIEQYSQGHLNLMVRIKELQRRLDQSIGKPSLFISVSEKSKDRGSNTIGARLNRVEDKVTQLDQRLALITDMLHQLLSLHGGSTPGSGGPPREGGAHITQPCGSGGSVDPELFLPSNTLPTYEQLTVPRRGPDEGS
# Kir21 inh: inhibitors of mouse Kir2.1 inward-rectifier potassium channel | AID 1672, 2009 | HEK293-Kir2.1, FluxOR thallium flux fluorescence; hits give low values | Inward rectifier potassium channel 2 (Mus musculus), P35561 | B-score at 10 µM | 310,000 compounds, 0.85% hits;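 active = fluorescence ratio B-score at or below minus 3 SD of library scores, with starting-brightness B-score within 2 SD, cut at about -4.2 in these data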;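 also: channel flux triggered by added potassium and thallium sulfate stimulus; B-score of peak minus minimum fluorescence over baseline after thallium stimulus; more negative B-score means stronger Kir2.1 block with less thallium influx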
# KCNK9 inh: KCNK9 potassium channel inhibitors, primary screen, HEK293 cells, thallium flux; FluxOR thallium flux fluorescence; hits give low values; B-score at 10 µM; 310,000 compounds, 1.2% hits; AID 488922, 2010;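 active = ratio B-score over 3 SD below the library mean, with starting fluorescence within 5 SD of its mean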;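 also: negative B-score means less thallium flux so channel inhibition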
# KCNQ1 pot: potentiators or activators of KCNQ1 channel, primary screen, cell-based, thallium flux, high-throughput. CHO-K1 KCNQ1, thallium flux FluxOR fluorescence; hits give high values. Potassium voltage-gated channel subfamily KQT member 1 (Homo sapiens), P51787. 310,000 compounds, 0.35% hits. B-score at 10 µM. AID 2648, 2010;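 active = fluorescence ratio B-score, a plate-corrected score, at least three library SD, with initial intensity B-score within 5 SD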
#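 Doses: Single concentration per compound, DMSO matched to controls | Test system: KCNQ1-transfected CHO-K1 cells | Timing: 90 min dye loading and 20 min compound exposure, both at room temperature | Measured by: Kinetic FluxOR thallium fluorescence, 10-s 1-Hz baseline, 110-s post-stimulus read | Medium: Assay buffer with matched DMSO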
# Active calls of the source: *; i = inactive; nt = no result given.
SMILES,hERG protect,KCNK3 inh,KCNQ1 block,Kir21 inh,KCNK9 inh,KCNQ1 pot
O=C(Nc1ccc(N2CCOCC2)c(Cl)c1)c1ccccc1Cl,-5,i,i,-0.42,i,i
CCn1c(SCc2cccc(C(=O)O)c2)nnc1-c1ccccc1,-6,i,i,0.02,i,i
CCOc1cc(N2CCOCC2)c(OCC)cc1NC(=O)c1nn(CC)c(=O)c2ccccc12,nt,i,nt,nt,nt,nt
C=CCc1ccccc1OCC(=O)N/N=C/c1ccc(OC(C)=O)cc1OC(C)=O,-3,i,i,-2,i,i
N#Cc1ccc(/C=N/NC(=O)c2cc(-c3cccs3)nc3ccccc23)cc1,-15,i,6*,0.1,i,i
O=C(COc1ccccc1C(=O)NCc1ccccc1)Nc1ccccc1,nt,i,nt,nt,nt,nt
Cc1ccc(C(=O)NNC(=O)c2cccc(Br)c2)cc1,11*,i,i,1.7,i,i
COc1cc(SC#N)ccc1N=Cc1c(C)[nH]n(-c2ccc(Cl)cc2)c1=O,-7,i,i,-0.52,i,i
N#CC1(NC(=O)COC(=O)Cn2[nH]c(=O)c3ccccc3c2=O)CCCCC1,-17,i,i,3.6,i,i
Cc1cc(/C=N/n2c(COc3ccccc3)nc3ccccc3c2=O)c(O)c([N+](=O)[O-])c1,-13,i,13*,1.2,i,i
COC(=O)c1nccnc1N,nt,i,nt,nt,nt,nt
CCc1ccccc1NC(=O)N1CCc2ccccc21,-12,i,i,-0.93,i,i
C[C@H]1CN([C@@H](C)CO)C(=O)Cc2cc(NS(=O)(=O)c3ccc(Cl)cc3)ccc2O[C@@H]1CN(C)C(=O)Nc1cccc2ccccc12,nt,i,nt,nt,nt,nt
O=S(=O)(c1ccc(-c2nc3ccccc3s2)cc1)N1CCCC1,0,i,i,-0.98,i,i
CCOC(=O)SC1=N/C(=C\c2ccc(N(C)C)cc2)C(=O)S1,-7,i,i,-2,i,8*
COc1cc(N2CCCC2)c(OC)cc1/C=C(/C#N)c1ccc(Br)cc1,-11,i,i,-1.5,i,i
COc1ccc(CCN2C(=O)CSC2=S)cc1OC,4.7*,i,i,0.96,i,i
CCCc1nc2ccccc2c(C(=O)N(CC)CC(=O)NCc2cccs2)c1CC,nt,i,nt,nt,nt,nt
COc1ccc(NC(=O)COc2ccccc2)c(OC)c1,-8,i,i,0.18,i,i
CC(NC(=O)NC1CCCCC1)c1ccc2c(c1)OCO2 (stereo unspecified),11*,i,i,0.17,i,i
Cc1cccc(NC(=O)c2ccc(S(=O)(=O)NCc3cccnc3)cc2)c1,-7,i,i,0.47,i,i
Cc1cc(N/N=C/c2c(O)ccc3ccccc23)nc(-c2ccccc2O)n1,-13,i,10*,2.1,i,i
C=CCn1c(=S)[nH]c2scc(-c3ccc(C)o3)c2c1=O,64*,i,i,0.81,i,99*
CCOc1cccc(CNc2nnnn2C)c1,-15,i,i,0.18,i,i
Cc1ccc(S(=O)(=O)Nc2c(C)[nH]c(=O)[nH]c2=O)cc1C,5.0*,i,i,-0.29,i,i
SMILES,hERG protect,KCNK3 inh,KCNQ1 block,Kir21 inh,KCNK9 inh,KCNQ1 pot
C#CCOCCOCCOCCNc1nc(N2CCOCC2)nc(N2CCN(C(=O)[C@H](C)n3cc(CCC(=O)O)nn3)CC2)n1,nt,i,nt,nt,nt,nt
CCc1c(C)nc2cc(-c3ccc(OC)c(OC)c3)nn2c1NCC1CC1,-28,i,i,0.82,-6.7*,i
O=S(=O)(c1ccc(F)cc1)c1snnc1-c1ccccc1,-12,i,i,-15*,i,i
S=C1CC2CCCC(C2)N1 (stereo unspecified),nt,i,nt,nt,nt,nt
CSc1nc2nc(C)c(CCC(=O)OCC(=O)Nc3ccc(F)cc3)c(C)n2n1,nt,i,nt,nt,nt,nt
COc1cc(C(CCN2CCCC2)c2c(OC)cc(OC)c3ccc(=O)oc23)cc(OC)c1OC (stereo unspecified),-5,i,i,1.8,i,i
Cc1ccc(N2CC(C(=O)Nc3cccc(C(=O)NC4CC4)c3)CC2=O)cc1 (stereo unspecified),nt,i,nt,nt,nt,nt
COC(=O)c1cccnc1NC(=S)NC1CCCCC1,0,i,i,1.2,i,18*
S=c1nc[nH]c2c1ncn2C1CCCC1,-3,i,i,1.4,i,i
CCSc1cc(N2CC(C)OC(C)C2)nc(-c2ccccc2Cl)n1 (stereo unspecified),1,-9.1*,i,0.34,i,i
CC1(C)CC(NC(=O)c2cccc(S(=O)(=O)Nc3cccc(Cl)c3)c2)CC(C)(C)N1,nt,i,nt,nt,nt,nt
Cc1ccccc1NC(=O)C(=O)NNC(=O)COc1ccc2ccccc2c1,29*,i,i,-0.02,i,49*
COc1ccccc1CCNC(=O)Nc1cccc([N+](=O)[O-])c1,-4,i,6*,-0.38,i,i
O=C(N/N=C/c1sc(N2CCOCC2)nc1-c1ccccc1)c1cccc(S(=O)(=O)N2CCCC2)c1,-9,i,6*,-0.5,i,i
CCOCCn1c(N2CCN(c3ccccc3)CC2)nc2c1c(=O)n(C)c(=O)n2C,-12,i,i,-0.89,i,i
CCn1c(SCC(=O)Nc2nccs2)nnc1-c1cc2cccc(OC)c2o1,-6,i,i,-1.9,i,i
c1ccc(CSc2snnc2-c2ccccc2)cc1,-6,i,i,-2.1,i,i
COc1cccc(CNc2ccc3[nH]c(=O)[nH]c3c2)c1OCc1ccc(F)cc1,-16,i,i,-4.2,i,i
CCOC(=O)C1=C(CSc2nc3c(cc2C#N)CN(C)CC3)OC(N)=C(C#N)C1c1ccncc1 (stereo unspecified),-13,i,i,-0.59,i,i
O=C(CN1C(=O)CSCC1=O)Nc1ccc2c(c1)OCO2,4.7*,i,i,-0.46,i,i
S=C(Nc1ccc(Cl)cc1)NC1CCN(Cc2ccccc2)CC1,-12,i,i,-4.7*,i,i
O=C(Cn1ncc2c(=O)oc3ccccc3c21)N1CCN(C(=O)c2ccco2)CC1,-12,i,i,1.2,i,8*
CS/C(=N/S(=O)(=O)c1ccc(C)cc1)c1ccccc1,-7,i,i,-10*,i,i

# Source: PubChem
